Reference: PMC5473019 (Journal of the American Chemical Society, 2017)
*1 amine or outer side, *2 acyl side, *3 side chain or, on linkers, in order; H or OH if unused. Where a SMILES comes first, the peptide text is derived from it. Bridges are numbered along the chain shown (N, C = ends). [ ]: non-standard residue; d: D form. The star is where a group is joined. oXylylene = c1ccc(C[*:2])c(C[*:1])c1; Pent4ynoyl = C#CCCC(=O)*

Experiments:
[1] = system: HeLa-Htt103Q cells; experiment: Htt103Q aggregate assay, cellular model of Huntington's disease; format: cell-based; details: HeLa cells expressing CFP-htt103Q, 20 μM peptide, aggregates <1 μm
Summary of the method: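 HeLa cells expressing CFP-Htt103Q were treated with peptide, then fixed in 2% PFA in PBS. An observer blinded to condition counted CFP-positive aggregates <1 μm by fluorescence microscopy. Scores were the percentage of cells carrying small aggregates and the number of small aggregates per cell.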

[2] = system: HeLa cells stably expressing GFP-LC3; experiment: GFP-LC3 puncta assay of autophagic flux, with and without bafilomycin A1; format: cell-based
Summary of the method: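 HeLa cells stably expressing GFP-LC3 were given peptide for 2 h in serum-free Opti-MEM acidified with 0.15% (v/v) 6 N HCl, with or without bafilomycin A1. Cells were fixed in 2% PFA in PBS and GFP-LC3 puncta per cell were counted by fluorescence microscopy, with ≥100 cells per sample. Triplicate samples, mean ± SEM, t test versus DMSO; ≥3 independent experiments.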

[3] = Solubility as observed by the authors; format: physicochemical

## C#CCCC(=O)N[C@H](C(=O)N[C@@H]1CSCc2ccccc2CSC[C@H](C(=O)N[C@@H](Cc2ccccc2)C(=O)N[C@@H](Cc2c[nH]cn2)C(=O)N[C@H](C(=O)N[C@@H](Cc2c[nH]c3ccccc23)C(=O)N[C@@H](Cc2c[nH]cn2)C(N)=O)[C@@H](C)CC)NC(=O)[C@H](C)NC(=O)[C@H](CC(N)=O)NC1=O)C(C)C [DD5-o] (Pent4ynoyl-V[dC]NA[dC]FHIWH-NH2; linker 2-5 via oXylylene)
[1]
  number of small htt103Q aggregates observed per cell: significant decrease
  percentage of cells that have small htt103Q aggregates: significant decrease
[2]; 10 μM peptide, 2 h
  extent of autophagy induction relative to Tat-Beclin 1 (GFP-LC3 puncta): slightly less activity than Tat-Beclin 1
[2]; peptide 2 h plus bafilomycin A1
  change in GFP-LC3 puncta upon cotreatment with Baf A1: further increase in GFP-LC3 puncta
[3]; judged for 2D-NMR experiments
  solubility in water: not soluble enough in water for 2D-NMR experiments

## (HT)-VcNAcFHIWH (sidechain bridge or staple) [HT-DD5-o]
[3]; medium not stated, N-terminal tag attached to DD5-o
  solubility compared with DD5-o: equally soluble as DD5-o
